The test deals with T1, Vitamin D3 receptor (Homo sapiens) (UniProt P11473).
T1 sequence (whole entry): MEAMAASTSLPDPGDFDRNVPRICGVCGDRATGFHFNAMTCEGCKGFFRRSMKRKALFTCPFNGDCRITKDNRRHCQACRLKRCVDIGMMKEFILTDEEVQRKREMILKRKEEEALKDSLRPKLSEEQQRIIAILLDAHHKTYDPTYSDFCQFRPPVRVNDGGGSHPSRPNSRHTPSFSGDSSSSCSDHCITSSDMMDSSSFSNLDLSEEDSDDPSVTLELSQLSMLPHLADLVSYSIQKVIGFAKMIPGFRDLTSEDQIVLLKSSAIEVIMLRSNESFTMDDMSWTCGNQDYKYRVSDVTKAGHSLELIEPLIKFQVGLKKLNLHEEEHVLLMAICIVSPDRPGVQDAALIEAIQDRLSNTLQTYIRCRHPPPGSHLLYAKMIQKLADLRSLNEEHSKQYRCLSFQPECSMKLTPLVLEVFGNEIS
The test is described as follows: Antagonist activity at VDR LBD (unknown origin) using Alexa Fluor 647-labeled SRC2-3 as substrate incubated for 2 hrs in presence of calcitriol by fluorescence polarization assay. The method, boiled down: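 VDR-LBD (0.1 μM) with Alexa Fluor 647-labelled SRC2-3 (17.5 nM) and 10 nM 1,25(OH)2D3 in 25 mM PIPES, 50 mM NaCl, 0.01% NP-40, pH 6.75. Compounds were serially diluted 1:2 from 10 mM DMSO stocks and incubated 2 h. Polarization was read at 635/685 nm. Three independent experiments in quadruplicate; IC50 by variable-slope nonlinear regression.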
On the technique in general: Fluorescence polarisation rises when a labelled molecule tumbles more slowly, as on binding a larger partner.

Structures are written as SMILES.

For the molecule `CC(C)CCC[C@@H](C)[C@H]1CC[C@@H]2[C@]1(C)CCC1[C@]23C=C[C@]2(C[C@@H](O)CC[C@]12C)n1c(=O)n(C)c(=O)n13` (some centres not stated), the Activity is greater than 100 µM.
On to `CC(C)CCC[C@@H](C)[C@H]1CC[C@H]2C3=CC=C4C[C@@H](O)CC[C@]4(C)[C@H]3CC[C@]12C`, for which the Activity is greater than 100 µM.

Source of the values: ChEMBL document CHEMBL5154854, “Identification of a Vitamin-D Receptor Antagonist, MeTC7, which Inhibits the Growth of Xenograft and Transgenic Tumors In Vivo” (J Med Chem, 2022).
